Reference: ChEMBL document CHEMBL1926614, “Substituted thiazoles V. synthesis and antitumor activity of novel thiazolo[2,3-b]quinazoline and pyrido[4,3-d]thiazolo[3,2-a]pyrimidine analogues” (2012)

Columns and labels:
Format in all cases: functional
786-0 = assay: Growth inhibition of human 786-0 cells at 10 uM after 48 hrs by coulter counting; details: 786-0, 48 h, read-out: GI
In short: (§1)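 Single-dose primary screen across the full NCI 60-cell-line panel. Stocks were made in DMSO and diluted in PBS to a final DMSO below 1%. Cultures at 6 × 10⁴ cells/ml were run in duplicate wells alongside PBS/DMSO vehicle controls at 37 °C in humidified 5% CO₂. Data were expressed as percent growth of treated cells.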

SK-MEL-28 = assay: Growth inhibition of human SK-MEL-28 cells at 10 uM after 48 hrs by coulter counting; details: SK-MEL-28, 48 h, read-out: GI; in short: as §1
[1] = Growth inhibition of human NCI-322M cells at 10 uM after 48 hrs by coulter counting; details: read-out: GI; in short: as §1
NCI-H522 = assay: Growth inhibition of human NCI-H522 cells at 10 uM after 48 hrs by coulter counting; details: NCI-H522, 48 h, read-out: GI; in short: as §1
HCT-116 = assay: Growth inhibition of human HCT116 cells at 10 uM after 48 hrs by coulter counting; details: HCT-116, 48 h, read-out: GI; in short: as §1
CCRF-CEM = assay: Growth inhibition of human CCRF-CEM cells at 10 uM after 48 hrs by coulter counting; details: read-out: GI; in short: as §1
TK-10 = assay: Growth inhibition of human TK10 cells at 10 uM after 48 hrs by coulter counting; details: TK-10, 48 h, read-out: GI
In short: (§2)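 Single-dose screen in the NCI 60 human tumor cell line panel (nine subpanels). Compounds dissolved in DMSO and diluted in phosphate buffered saline, keeping final DMSO below 1%. Added in duplicate wells to cells at 6 × 10⁴ cells/ml. Controls held PBS and DMSO at matching dilutions. Incubated at 37 °C, humidified, 5% CO₂. Reported as percent growth of treated cells.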

T47D = assay: Growth inhibition of human T47D cells at 10 uM after 48 hrs by coulter counting; details: read-out: GI; in short: as §2
MCF7 = assay: Growth inhibition of human MCF7 cells at 10 uM after 48 hrs by coulter counting; details: MCF7, 48 h, read-out: GI; in short: as §1
KM12 = assay: Growth inhibition of human KM12 cells at 10 uM after 48 hrs by coulter counting; details: KM12, 48 h, read-out: GI; in short: as §1
NCI-H460 = assay: Growth inhibition of human NCI-H460 cells at 10 uM after 48 hrs by coulter counting; details: NCI-H460, 48 h, read-out: GI; in short: as §1
A549 = assay: Growth inhibition of human A549 cells at 10 uM after 48 hrs by coulter counting; details: A549, 48 h, read-out: GI; in short: as §1
SN12C = assay: Growth inhibition of human SN12C cells at 10 uM after 48 hrs by coulter counting; details: read-out: GI; in short: as §1
NCI-H226 = assay: Growth inhibition of human NCI-H226 cells at 10 uM after 48 hrs by coulter counting; details: NCI-H226, 48 h, read-out: GI; in short: as §1
DU-145 = assay: Growth inhibition of human DU145 cells at 10 uM after 48 hrs by coulter counting; details: DU-145, 48 h, read-out: GI; in short: as §1
UO-31 = assay: Growth inhibition of human UO31 cells at 10 uM after 48 hrs by coulter counting; details: UO-31, 48 h, read-out: GI; in short: as §2
CAKI-1 = assay: Growth inhibition of human Caki1 cells at 10 uM after 48 hrs by coulter counting; details: CAKI-1, 48 h, read-out: GI; in short: as §1
NCI/ADR-RES = assay: Growth inhibition of human NCI/ADR-RES cells at 10 uM after 48 hrs by coulter counting; details: read-out: GI; in short: as §1
HOP-62 = assay: Growth inhibition of human HOP62 cells at 10 uM after 48 hrs by coulter counting; details: HOP-62, 48 h, read-out: GI; in short: as §1
NCI-H23 = assay: Growth inhibition of human NCI-H23 cells at 10 uM after 48 hrs by coulter counting; details: NCI-H23, 48 h, read-out: GI; in short: as §1
SF-268 = assay: Growth inhibition of human SF268 cells at 10 uM after 48 hrs by coulter counting; details: SF-268, 48 h, read-out: GI; in short: as §1
SNB-75 = assay: Growth inhibition of human SNB75 cells at 10 uM after 48 hrs by coulter counting; details: SNB-75, 48 h, read-out: GI; in short: as §1
M14 = assay: Growth inhibition of human M14 cells at 10 uM after 48 hrs by coulter counting; details: M14, 48 h, read-out: GI; in short: as §1
SF-295 = assay: Growth inhibition of human SF295 cells at 10 uM after 48 hrs by coulter counting; details: SF-295, 48 h, read-out: GI; in short: as §1
HCT-15 = assay: Growth inhibition of human HCT15 cells at 10 uM after 48 hrs by coulter counting; details: HCT-15, 48 h, read-out: GI; in short: as §1
SNB-19 = assay: Growth inhibition of human SNB19 cells at 10 uM after 48 hrs by coulter counting; details: SNB-19, 48 h, read-out: GI; in short: as §1
LOX IMVI = assay: Growth inhibition of human LOXIMVI cells at 10 uM after 48 hrs by coulter counting; details: read-out: GI; in short: as §1
SK-MEL-2 = assay: Growth inhibition of human SK-MEL-2 cells at 10 uM after 48 hrs by coulter counting; details: SK-MEL-2, 48 h, read-out: GI; in short: as §1
ACHN = assay: Growth inhibition of human ACHN cells at 10 uM after 48 hrs by coulter counting; details: read-out: GI; in short: as §1
SK-MEL-5 = assay: Growth inhibition of human SK-MEL-5 cells at 10 uM after 48 hrs by coulter counting; details: SK-MEL-5, 48 h, read-out: GI; in short: as §1
RPMI-8226 = assay: Growth inhibition of human RPMI8226 cells at 10 uM after 48 hrs by coulter counting; details: RPMI-8226, 48 h, read-out: GI; in short: as §1
A498 = assay: Growth inhibition of human A498 cells at 10 uM after 48 hrs by coulter counting; details: A498, 48 h, read-out: GI; in short: as §1
OVCAR-8 = assay: Growth inhibition of human OVCAR8 cells at 10 uM after 48 hrs by coulter counting; details: OVCAR-8, 48 h, read-out: GI; in short: as §1
EKVX = assay: Growth inhibition of human EKVX cells at 10 uM after 48 hrs by coulter counting; details: read-out: GI; in short: as §1
MDA-MB-435 = assay: Growth inhibition of human MDA-MB-435 cells at 10 uM after 48 hrs by coulter counting; details: MDA-MB-435, 48 h, read-out: GI; in short: as §1
UACC-62 = assay: Growth inhibition of human UACC62 cells at 10 uM after 48 hrs by coulter counting; details: UACC-62, 48 h, read-out: GI; in short: as §2
K562 = assay: Growth inhibition of human K562 cells at 10 uM after 48 hrs by coulter counting; details: K562, 48 h, read-out: GI; in short: as §1
BT-549 = assay: Growth inhibition of human BT549 cells at 10 uM after 48 hrs by coulter counting; details: BT-549, 48 h, read-out: GI; in short: as §1
HL-60(TB) = assay: Growth inhibition of human HL-60(TB) cells at 10 uM after 48 hrs by coulter counting; details: HL-60, 48 h, read-out: GI
In short: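 Test compound was dissolved in DMSO and diluted in phosphate-buffered saline to a final DMSO level below 1%. Dilutions were plated in duplicate with cell culture at 6 × 10⁴ cells/ml. Vehicle controls held PBS and DMSO at matching dilutions. Incubation was at 37 °C, humidified, under 5% CO₂. Data were reported as percent growth of treated cells.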

HT-29 = assay: Growth inhibition of human HT-29 cells at 10 uM after 48 hrs by coulter counting; details: HT-29, 48 h, read-out: GI; in short: as §1
MOLT-4 = assay: Growth inhibition of human MOLT4 cells at 10 uM after 48 hrs by coulter counting; details: MOLT-4, 48 h, read-out: GI; in short: as §1
UACC-257 = assay: Growth inhibition of human UACC257 cells at 10 uM after 48 hrs by coulter counting; details: UACC-257, 48 h, read-out: GI; in short: as §2
U-251 = assay: Growth inhibition of human U251 cells at 10 uM after 48 hrs by coulter counting; details: U-251, 48 h, read-out: GI; in short: as §2

CCN1CC2=C(N=C3SC=C(C)N3C2c2cccs2)/C(=C/c2cccs2)C1 (stereo not drawn)
inhibition of growth at 10 µM (786-0): > 10% | inhibition of growth at 10 µM (SK-MEL-28): > 10% | inhibition of growth at 10 µM [1]: > 10% | inhibition of growth at 10 µM (NCI-H522): > 10% | inhibition of growth at 10 µM (HCT-116): > 10% | inhibition of growth at 10 µM (CCRF-CEM): > 10% | inhibition of growth at 10 µM (TK-10): > 10% | inhibition of growth at 10 µM (T47D): > 10% | inhibition of growth at 10 µM (MCF7): > 10% | inhibition of growth at 10 µM (KM12): > 10% | inhibition of growth at 10 µM (NCI-H460): > 10% | inhibition of growth at 10 µM (A549): > 10% | inhibition of growth at 10 µM (SN12C): > 10% | inhibition of growth at 10 µM (NCI-H226): > 10% | inhibition of growth at 10 µM (DU-145): > 10% | inhibition of growth at 10 µM (UO-31): 21.8% | inhibition of growth at 10 µM (CAKI-1): > 10% | inhibition of growth at 10 µM (NCI/ADR-RES): > 10% | inhibition of growth at 10 µM (HOP-62): > 10% | inhibition of growth at 10 µM (NCI-H23): > 10% | inhibition of growth at 10 µM (SF-268): > 10% | inhibition of growth at 10 µM (SNB-75): 13.6% | inhibition of growth at 10 µM (M14): > 10% | inhibition of growth at 10 µM (SF-295): > 10% | inhibition of growth at 10 µM (HCT-15): > 10% | inhibition of growth at 10 µM (SNB-19): > 10% | inhibition of growth at 10 µM (LOX IMVI): > 10% | inhibition of growth at 10 µM (SK-MEL-2): > 10% | inhibition of growth at 10 µM (ACHN): > 10% | inhibition of growth at 10 µM (SK-MEL-5): > 10% | inhibition of growth at 10 µM (RPMI-8226): > 10% | inhibition of growth at 10 µM (A498): > 10% | inhibition of growth at 10 µM (OVCAR-8): > 10% | inhibition of growth at 10 µM (EKVX): 17.7% | inhibition of growth at 10 µM (MDA-MB-435): > 10% | inhibition of growth at 10 µM (UACC-62): > 10% | inhibition of growth at 10 µM (K562): > 10% | inhibition of growth at 10 µM (BT-549): > 10% | inhibition of growth at 10 µM (HL-60(TB)): > 10% | inhibition of growth at 10 µM (HT-29): > 10% | inhibition of growth at 10 µM (MOLT-4): > 10% | inhibition of growth at 10 µM (UACC-257): > 10% | inhibition of growth at 10 µM (U-251): > 10%
